Entries after “also recorded” stand apart in the source; their conditions may differ.
Tests used:
[1] = Treatment-emergent adverse events, MAD period and b.i.d. cohort; format: in vivo, human
In short: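 Double-blind, placebo-controlled study in healthy men and nonchildbearing women aged 18–55 y. The SAD period gave one fasted oral dose; the MAD period gave fed dosing q.d. for 10 days, plus a separate b.i.d. cohort. TEAEs, serious AEs and discontinuation AEs were monitored ≥28 days after the last dose. Vital signs, physical exam, 12-lead ECG, hematology, clinical chemistry and urinalysis were also recorded. Data summarized descriptively.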

[2] = tested on: MATE1; conditions: cited from earlier work
[3] = tested on: OATP1B3; conditions: cited from earlier work
[4] = Plasma PK, single ascending dose; format: in vivo, human; conditions: for t1/2: arithmetic mean (SD); for AUCinf (dn) / Cmax (dn): dose normalized; for AUCinf (dn) / Cmax (dn) / AUCinf / Cmax: geometric mean (CV %); for Tmax: median (range)
In short: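 Healthy volunteers were randomized 3:1 to test compound or placebo, given as a single oral dose of 3–1,600 mg (tablets; suspension for 3 mg) after an overnight fast of ≥8 h. Plasma was sampled predose and at 0.5–72 h. Assay LLOQ was 1 ng/mL. Parameters came from noncompartmental analysis, were dose-normalized to 1 mg, and were reported as geometric mean (CV), with Tmax excepted.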

[5] = tested on: CYP3A4; test: 6‐beta‐hydroxycortisol/cortisol ratio; format: in vivo, human; conditions: participants receiving PF‐06826647
[6] = tested on: MRP1; conditions: cited from earlier work
[7] = tested on: sodium/Na+ taurocholate co‐transporting polypeptide; conditions: cited from earlier work
[8] = tested on: MATE2; conditions: cited from earlier work
[9] = MAD Japanese cohort 400 mg q.d. (n = 5)
[10] = b.i.d. cohort 200 mg b.i.d. (n = 7)
[11] = SAD 1,600 mg single dose fasted

Cn1cc(-c2cn3nccc3c(-c3cnn([C@]4(CC#N)C[C@@H](C#N)C4)c3)n2)cn1 [PF‐06826647]
Participants with TEAEs: Dysuria [1, 9]: 0 n (%)
Participants with TEAEs: Gastrointestinal disorders (SOC) [1, 9]: 0 n (%)
Participants with TEAEs: Headache [1, 9]: 1 (20.0) n (%)
Participants with TEAEs: Investigations (SOC) [1, 9]: 1 (20.0) n (%)
Participants with TEAEs: Nausea [1, 9]: 0 n (%)
Participants with TEAEs: Nervous system disorders (SOC) [1, 9]: 1 (20.0) n (%)
Participants with TEAEs: Renal and urinary disorders (SOC) [1, 9]: 0 n (%)
SAEs [1, 9]: 0 n
Severe AEs [1, 9]: 0 n
AEs [1, 10]: 3 n
AEs leading to permanent discontinuation of study drug [1, 10]: 0 n
AEs leading to study drug dose reduction or interruption [1, 10]: 0 n
Participants with AE [1, 10]: 3 (42.9) n (%)
Participants with TEAEs: Alanine aminotransferase increased [1, 10]: 0 n (%)
Participants with TEAEs: Blood creatinine increased [1, 10]: 3 (42.9) n (%)
Participants with TEAEs: Constipation [1, 10]: 0 n (%)
Participants with TEAEs: Dysuria [1, 10]: 0 n (%)
Participants with TEAEs: Gastrointestinal disorders (SOC) [1, 10]: 0 n (%)
Participants with TEAEs: Headache [1, 10]: 0 n (%)
Participants with TEAEs: Investigations (SOC) [1, 10]: 3 (42.9) n (%)
Participants with TEAEs: Nausea [1, 10]: 0 n (%)
Participants with TEAEs: Nervous system disorders (SOC) [1, 10]: 0 n (%)
Participants with TEAEs: Renal and urinary disorders (SOC) [1, 10]: 0 n (%)
SAEs [1, 10]: 0 n
Severe AEs [1, 10]: 0 n
inhibition of transporter protein MATE1 [2]: minimal inhibition
inhibition of transporter protein OATP1B3 [3]: minimal inhibition
t1/2 ([4]; SAD 3 mg single dose fasted): 3.6 (1.3) hour
AUCinf (dn) ([4]; SAD 3 mg single dose fasted): 15.9 (59) ng.hour/mL/mg
Cmax (dn) ([4]; SAD 3 mg single dose fasted): 2.6 (38) ng/mL/mg
AUCinf ([4]; SAD 3 mg single dose fasted): 47.6 (59) ng.hour/mL
Cmax ([4]; SAD 3 mg single dose fasted): 7.8 (38) ng/mL
Tmax ([4]; SAD 3 mg single dose fasted): 2.0 (1.0–2.0) hour
t1/2 ([4]; SAD 10 mg single dose fasted): 6.0 (1.9) hour
AUCinf (dn) ([4]; SAD 10 mg single dose fasted): 36.9 (67) ng.hour/mL/mg
Cmax (dn) ([4]; SAD 10 mg single dose fasted): 4.7 (35) ng/mL/mg
AUCinf ([4]; SAD 10 mg single dose fasted): 369.3 (67) ng.hour/mL
Cmax ([4]; SAD 10 mg single dose fasted): 47.1 (35) ng/mL
Tmax ([4]; SAD 10 mg single dose fasted): 2.0 (1.0–4.0) hour
t1/2 ([4]; SAD 30 mg single dose fasted): 19.7 (9.5) hour
AUCinf (dn) ([4]; SAD 30 mg single dose fasted): 28.3 (41) ng.hour/mL/mg
Cmax (dn) ([4]; SAD 30 mg single dose fasted): 2.6 (34) ng/mL/mg
AUCinf ([4]; SAD 30 mg single dose fasted): 848.4 (40) ng.hour/mL
Cmax ([4]; SAD 30 mg single dose fasted): 77.9 (34) ng/mL
Tmax ([4]; SAD 30 mg single dose fasted): 2.0 (1.0–4.0) hour
t1/2 ([4]; SAD 100 mg single dose fasted): 38.8 (36.0) hour
AUCinf (dn) ([4]; SAD 100 mg single dose fasted): 15.8 (42) ng.hour/mL/mg
Cmax (dn) ([4]; SAD 100 mg single dose fasted): 1.7 (55) ng/mL/mg
AUCinf ([4]; SAD 100 mg single dose fasted): 1,582.0 (42) ng.hour/mL
Cmax ([4]; SAD 100 mg single dose fasted): 166.8 (55) ng/mL
Tmax ([4]; SAD 100 mg single dose fasted): 2.0 (2.0–6.0) hour
t1/2 ([4]; SAD 400 mg single dose fasted): 16.3 (9.3) hour
AUCinf (dn) ([4]; SAD 400 mg single dose fasted): 7.6 (65) ng.hour/mL/mg
Cmax (dn) ([4]; SAD 400 mg single dose fasted): 1.0 (62) ng/mL/mg
AUCinf ([4]; SAD 400 mg single dose fasted): 3,056.0 (65) ng.hour/mL
Cmax ([4]; SAD 400 mg single dose fasted): 404.8 (62) ng/mL
Tmax ([4]; SAD 400 mg single dose fasted): 2.0 (0.5–4.0) hour
t1/2 [4, 11]: 22.2 (24.6) hour
AUCinf (dn) [4, 11]: 7.4 (25) ng.hour/mL/mg
Cmax (dn) [4, 11]: 0.8 (25) ng/mL/mg
AUCinf [4, 11]: 11,790.0 (25) ng.hour/mL
Cmax [4, 11]: 1,218.0 (25) ng/mL
Tmax [4, 11]: 2.0 (0.5–4.0) hour
dose proportionality of AUCinf and Cmax ([4]; SAD doses of 3–10 mg): greater than dose‐proportional
dose proportionality of AUCinf and Cmax ([4]; SAD doses of 10–400 mg): less than dose‐proportional
dose proportionality of AUCinf and Cmax ([4]; SAD doses of 400–1,600 mg): dose‐proportional
median Tmax ([4]; fasted state, SAD, overall): 2 h
6‐beta‐hydroxycortisol/cortisol ratio [5]: no clinically meaningful alteration
inhibition of transporter protein MRP1 [6]: minimal inhibition
inhibition of sodium/Na+ taurocholate co‐transporting polypeptide [7]: minimal inhibition
inhibition of transporter protein MATE2 [8]: MATE2 inhibition; also recorded: inhibitor of the MATE2 renal transporter

Reference: paper PMC7993274 (Clinical and Translational Science, 2020)
